From ChEMBL document CHEMBL3797186, “Single Residue Substitutions That Confer Voltage-Gated Sodium Ion Channel Subtype Selectivity in the NaV1.7 Inhibitory Peptide GpTx-1” (J Med Chem, 2016)
Positions of bridges follow the written chain, without caps; N, C: chain ends. Non-standard residues stand in square brackets, D forms with d. Residues, ends and D or L forms follow the SMILES beside them. Ala(indol-2-yl) = N[C@@H](Cc1cc2ccccc2[nH]1)C(=O)O; 2Pal = N[C@@H](Cc1ccccn1)C(=O)O

Columns and labels:
Type in all cases: cell-based
[1] = target: T1, Sodium channel protein type 5 subunit alpha (Homo sapiens, UniProt Q14524); test: Inhibition of human Nav1.5 expressed in HEK293 cells assessed as inward peak current by ion-works quattro patch clamp electrophysiology method
Outline: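 Stable HEK293 line expressing human NaV1.5, recorded by population patch clamp on the IonWorks Quattro.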

[2] = target: T2, Sodium channel protein type 9 subunit alpha (Homo sapiens, UniProt Q15858); test: Inhibition of human Nav1.7 expressed in HEK293 cells by whole cell patch clamp electrophysiology method
[3] = target: T2, Sodium channel protein type 9 subunit alpha; test: Inhibition of human Nav1.7 expressed in HEK293 cells assessed as inward peak current by ion-works quattro patch clamp electrophysiology method
[4] = target: T1, Sodium channel protein type 5 subunit alpha; test: Inhibition of human Nav1.5 expressed in HEK293 cells by whole cell patch clamp electrophysiology method
Outline: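 Stable HEK293 line expressing human NaV1.5, recorded on the PatchXpress 7000A. Percent inhibition versus concentration was pooled from at least 10 cells, with two to three points per concentration. The pooled set was fitted with a four-parameter Hill equation to give a single IC50 curve.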

T1 sequence (Q14524 whole entry): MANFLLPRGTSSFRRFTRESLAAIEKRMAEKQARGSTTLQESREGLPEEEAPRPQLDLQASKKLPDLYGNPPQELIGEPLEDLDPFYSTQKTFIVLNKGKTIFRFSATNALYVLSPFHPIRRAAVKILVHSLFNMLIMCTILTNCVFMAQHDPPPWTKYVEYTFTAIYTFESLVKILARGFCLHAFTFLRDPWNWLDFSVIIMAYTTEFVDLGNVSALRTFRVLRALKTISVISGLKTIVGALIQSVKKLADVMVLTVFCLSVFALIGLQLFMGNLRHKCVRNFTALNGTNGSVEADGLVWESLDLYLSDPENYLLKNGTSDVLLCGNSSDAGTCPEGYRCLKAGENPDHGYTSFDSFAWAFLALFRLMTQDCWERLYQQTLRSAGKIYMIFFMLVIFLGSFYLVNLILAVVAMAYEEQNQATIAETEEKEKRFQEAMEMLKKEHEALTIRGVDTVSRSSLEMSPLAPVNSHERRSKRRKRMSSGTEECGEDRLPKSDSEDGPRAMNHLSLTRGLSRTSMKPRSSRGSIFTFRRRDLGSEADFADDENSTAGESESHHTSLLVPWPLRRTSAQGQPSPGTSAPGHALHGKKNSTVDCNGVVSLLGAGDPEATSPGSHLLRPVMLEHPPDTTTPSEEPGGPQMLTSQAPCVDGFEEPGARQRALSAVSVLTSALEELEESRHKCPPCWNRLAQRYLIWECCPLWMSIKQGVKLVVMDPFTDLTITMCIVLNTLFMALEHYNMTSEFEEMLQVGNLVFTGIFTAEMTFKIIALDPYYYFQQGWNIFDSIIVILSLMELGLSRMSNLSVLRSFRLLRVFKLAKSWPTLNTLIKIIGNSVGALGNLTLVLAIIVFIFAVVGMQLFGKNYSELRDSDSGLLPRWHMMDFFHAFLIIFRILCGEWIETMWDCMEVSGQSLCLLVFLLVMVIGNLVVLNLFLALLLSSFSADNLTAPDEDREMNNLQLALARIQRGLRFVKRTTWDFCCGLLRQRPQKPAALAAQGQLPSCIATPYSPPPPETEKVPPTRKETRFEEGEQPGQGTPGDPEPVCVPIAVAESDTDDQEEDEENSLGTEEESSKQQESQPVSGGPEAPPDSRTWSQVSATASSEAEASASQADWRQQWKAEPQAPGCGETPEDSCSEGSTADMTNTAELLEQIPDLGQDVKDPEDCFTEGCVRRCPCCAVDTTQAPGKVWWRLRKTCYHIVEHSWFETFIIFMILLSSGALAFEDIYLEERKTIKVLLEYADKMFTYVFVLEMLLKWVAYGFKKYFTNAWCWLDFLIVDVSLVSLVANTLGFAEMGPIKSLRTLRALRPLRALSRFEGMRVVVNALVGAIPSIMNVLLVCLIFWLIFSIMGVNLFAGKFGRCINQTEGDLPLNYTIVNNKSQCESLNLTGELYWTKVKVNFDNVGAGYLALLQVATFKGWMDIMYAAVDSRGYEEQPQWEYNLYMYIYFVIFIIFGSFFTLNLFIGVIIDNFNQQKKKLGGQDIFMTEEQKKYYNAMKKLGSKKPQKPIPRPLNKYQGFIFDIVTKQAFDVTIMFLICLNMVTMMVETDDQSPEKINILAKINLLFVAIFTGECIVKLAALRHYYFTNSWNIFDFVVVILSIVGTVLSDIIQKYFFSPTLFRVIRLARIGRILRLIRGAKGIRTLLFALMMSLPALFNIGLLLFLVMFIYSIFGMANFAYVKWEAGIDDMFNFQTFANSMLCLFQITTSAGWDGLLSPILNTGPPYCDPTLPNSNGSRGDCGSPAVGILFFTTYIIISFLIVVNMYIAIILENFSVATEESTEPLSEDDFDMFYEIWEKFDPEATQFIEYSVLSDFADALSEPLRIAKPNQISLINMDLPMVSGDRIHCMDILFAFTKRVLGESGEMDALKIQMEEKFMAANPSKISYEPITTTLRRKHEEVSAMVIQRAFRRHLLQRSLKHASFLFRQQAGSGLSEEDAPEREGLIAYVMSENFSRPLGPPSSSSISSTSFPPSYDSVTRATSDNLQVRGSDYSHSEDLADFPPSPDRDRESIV
T2 sequence (Q15858 whole entry): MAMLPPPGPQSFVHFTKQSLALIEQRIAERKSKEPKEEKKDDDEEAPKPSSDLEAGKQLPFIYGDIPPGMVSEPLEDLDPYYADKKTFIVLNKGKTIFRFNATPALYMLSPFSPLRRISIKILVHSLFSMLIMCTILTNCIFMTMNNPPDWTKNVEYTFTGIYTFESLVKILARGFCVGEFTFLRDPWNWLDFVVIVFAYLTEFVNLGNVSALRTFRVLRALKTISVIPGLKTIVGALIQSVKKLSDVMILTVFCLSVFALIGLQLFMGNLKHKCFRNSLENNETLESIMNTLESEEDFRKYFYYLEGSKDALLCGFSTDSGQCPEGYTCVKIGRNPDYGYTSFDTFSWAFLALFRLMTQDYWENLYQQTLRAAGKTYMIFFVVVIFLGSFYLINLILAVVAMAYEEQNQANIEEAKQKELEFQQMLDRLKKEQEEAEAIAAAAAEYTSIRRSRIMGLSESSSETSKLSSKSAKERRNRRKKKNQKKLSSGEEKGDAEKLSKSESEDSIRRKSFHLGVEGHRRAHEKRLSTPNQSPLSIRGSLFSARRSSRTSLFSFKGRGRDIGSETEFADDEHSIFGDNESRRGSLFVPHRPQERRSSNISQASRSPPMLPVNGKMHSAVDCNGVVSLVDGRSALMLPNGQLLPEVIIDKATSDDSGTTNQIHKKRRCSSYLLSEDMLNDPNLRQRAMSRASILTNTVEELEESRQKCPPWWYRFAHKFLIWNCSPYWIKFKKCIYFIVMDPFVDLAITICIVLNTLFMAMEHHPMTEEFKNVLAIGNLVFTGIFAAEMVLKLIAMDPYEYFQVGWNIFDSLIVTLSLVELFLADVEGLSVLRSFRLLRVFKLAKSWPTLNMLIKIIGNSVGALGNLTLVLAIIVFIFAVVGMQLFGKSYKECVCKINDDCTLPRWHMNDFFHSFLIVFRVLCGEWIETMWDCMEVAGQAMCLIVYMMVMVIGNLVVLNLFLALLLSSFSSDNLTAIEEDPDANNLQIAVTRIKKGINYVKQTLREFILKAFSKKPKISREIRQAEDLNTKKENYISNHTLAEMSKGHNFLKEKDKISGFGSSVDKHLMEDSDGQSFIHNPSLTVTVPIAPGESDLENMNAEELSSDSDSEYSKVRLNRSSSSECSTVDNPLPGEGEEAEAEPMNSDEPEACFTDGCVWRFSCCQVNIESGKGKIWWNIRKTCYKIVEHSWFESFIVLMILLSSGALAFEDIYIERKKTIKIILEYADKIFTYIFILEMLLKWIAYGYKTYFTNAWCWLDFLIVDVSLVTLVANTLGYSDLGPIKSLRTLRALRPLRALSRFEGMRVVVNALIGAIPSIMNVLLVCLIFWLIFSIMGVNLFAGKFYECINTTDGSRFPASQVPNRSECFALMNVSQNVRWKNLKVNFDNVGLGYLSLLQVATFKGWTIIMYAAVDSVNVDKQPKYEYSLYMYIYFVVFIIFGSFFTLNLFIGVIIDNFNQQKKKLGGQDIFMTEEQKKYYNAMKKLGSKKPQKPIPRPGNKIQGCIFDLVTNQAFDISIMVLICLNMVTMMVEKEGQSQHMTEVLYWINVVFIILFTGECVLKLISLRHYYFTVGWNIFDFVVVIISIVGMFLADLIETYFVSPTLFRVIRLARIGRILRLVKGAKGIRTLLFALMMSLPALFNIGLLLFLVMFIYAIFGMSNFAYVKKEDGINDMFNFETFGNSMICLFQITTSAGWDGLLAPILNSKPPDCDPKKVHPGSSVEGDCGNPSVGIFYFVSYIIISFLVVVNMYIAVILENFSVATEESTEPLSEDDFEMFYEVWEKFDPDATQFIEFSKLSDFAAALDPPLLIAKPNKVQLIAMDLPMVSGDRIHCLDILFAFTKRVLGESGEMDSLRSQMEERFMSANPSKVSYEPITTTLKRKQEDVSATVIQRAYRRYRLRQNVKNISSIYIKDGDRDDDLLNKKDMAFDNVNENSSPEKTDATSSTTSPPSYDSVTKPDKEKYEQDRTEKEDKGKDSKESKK

Row | Compound | IC50 [1] | IC50 [2] | IC50 [3] | IC50 [4]
1 | CC[C@H](C)[C@@H]1NC(=O)[C@@H]2CSSC[C@@H]3NC(=O)[C@H](Cc4c[nH]c5ccccc45)NC(=O)[C@H](CC(C)C)NC(=O)[C@H](CC(N)=O)NC(=O)[C@@H]4CCCN4C(=O)[C@H](CCCNC(=N)N)NC(=O)[C@H](CSSC[C@H](NC(=O)[C@@H](N)CC(=O)O)C(=O)N[C@@H](CC(C)C)C(=O)NCC(=O)N[C@@H](Cc4ccccc4)C(=O)N[C@@H](CCSC)C(=O)N[C@@H](CCCNC(=N)N)C(=O)N[C@@H](CCCCN)C(=O)N2)NC(=O)[C@H](CSSC[C@@H](C(=O)N[C@@H](CCCCN)C(=O)N[C@@H](Cc2ccc(O)cc2)C(=O)N[C@H](C(=O)N[C@@H](Cc2ccccc2)C(N)=O)C(C)C)NC(=O)[C@H](Cc2c[nH]c4ccccc24)NC(=O)[C@H](CCCCN)NC(=O)[C@H](Cc2cnc[nH]2)NC(=O)[C@H]([C@@H](C)O)NC(=O)[C@H](CCCNC(=N)N)NC(=O)[C@H](CO)NC3=O)NC(=O)[C@H](CCCCN)NC(=O)[C@H](CC(=O)O)NC(=O)[C@H](CC(N)=O)NC(=O)[C@H](CC(=O)O)NC(=O)[C@@H]2CCCN2C1=O (H-DCLGFMRKCIPDNDKCCRPNLWCSRTHKWCKYVF-NH2; disulfide 2-17, 9-23, 16-30) | > 5000 nM | 42 nM | 60 nM | 3200 nM
2 | CC[C@H](C)[C@@H]1NC(=O)[C@@H]2CSSC[C@@H]3NC(=O)[C@H](C(C)C)NC(=O)[C@H](CC(C)C)NC(=O)[C@H](CC(N)=O)NC(=O)[C@@H]4CCCN4C(=O)[C@H](Cc4ccccn4)NC(=O)[C@H](CSSC[C@H](NC(=O)[C@@H](N)CC(=O)O)C(=O)N[C@@H](CC(C)C)C(=O)NCC(=O)N[C@@H](Cc4ccccc4)C(=O)N[C@@H](CCSC)C(=O)N[C@@H](CCCNC(=N)N)C(=O)N[C@@H](CCCCN)C(=O)N2)NC(=O)[C@H](CSSC[C@@H](C(=O)N[C@@H](CCCCN)C(=O)N[C@@H](Cc2ccc(O)cc2)C(=O)N[C@H](C(=O)N[C@@H](Cc2ccccc2)C(N)=O)C(C)C)NC(=O)[C@H](Cc2c[nH]c4ccccc24)NC(=O)[C@H](CCCCN)NC(=O)[C@H](Cc2cnc[nH]2)NC(=O)[C@H]([C@@H](C)O)NC(=O)[C@H](CCCNC(=N)N)NC(=O)[C@H](CO)NC3=O)NC(=O)[C@H](CCCCN)NC(=O)[C@H](CC(=O)O)NC(=O)[C@H](CC(N)=O)NC(=O)[C@H](CC(=O)O)NC(=O)[C@@H]2CCCN2C1=O (H-DCLGFMRKCIPDNDKCC[2Pal]PNLVCSRTHKWCKYVF-NH2; disulfide 2-17, 9-23, 16-30) | > 5000 nM | 4 nM | 300 nM | 13100 nM
3 | CSCC[C@@H]1NC(=O)[C@H](Cc2ccccc2)NC(=O)CNC(=O)[C@H](CC(C)C)NC(=O)[C@@H](NC(=O)[C@@H](N)CC(=O)O)CSSC[C@@H]2NC(=O)[C@@H]3CSSC[C@@H](C(=O)N[C@@H](CCCCN)C(=O)N[C@@H](Cc4ccc(O)cc4)C(=O)N[C@H](C(=O)N[C@@H](Cc4ccccc4)C(N)=O)C(C)C)NC(=O)[C@H](Cc4c[nH]c5ccccc45)NC(=O)[C@H](CCCCN)NC(=O)[C@H](Cc4cnc[nH]4)NC(=O)[C@H]([C@@H](C)O)NC(=O)[C@H](CCCNC(=N)N)NC(=O)[C@H](CO)NC(=O)[C@H](CSSC[C@H](NC(=O)[C@H](CCCCN)NC(=O)[C@H](CCCNC(=N)N)NC1=O)C(=O)N[C@@H](CC(N)=O)C(=O)N1CCC[C@H]1C(=O)N[C@@H](CC(=O)O)C(=O)N[C@@H](CC(N)=O)C(=O)N[C@@H](CC(=O)O)C(=O)N[C@@H](CCCCN)C(=O)N3)NC(=O)[C@H](C(C)C)NC(=O)[C@H](CC(C)C)NC(=O)[C@H](CC(N)=O)NC(=O)[C@@H]1CCCN1C(=O)[C@H](CCCNC(=N)N)NC2=O (H-DCLGFMRKCNPDNDKCCRPNLVCSRTHKWCKYVF-NH2; disulfide 2-17, 9-23, 16-30) | > 5000 nM | 1.9 nM | 330 nM | > 10000 nM
4 | CC[C@H](C)[C@@H]1NC(=O)[C@@H]2CSSC[C@@H]3NC(=O)[C@H](C(C)C)NC(=O)[C@H](CC(C)C)NC(=O)[C@H](CC(N)=O)NC(=O)[C@@H]4CCCN4C(=O)[C@H](CCCCN)NC(=O)[C@H](CSSC[C@H](NC(=O)[C@@H](N)CC(=O)O)C(=O)N[C@@H](CC(C)C)C(=O)NCC(=O)N[C@@H](Cc4ccccc4)C(=O)N[C@@H](CCSC)C(=O)N[C@@H](CCCNC(=N)N)C(=O)N[C@@H](CCCCN)C(=O)N2)NC(=O)[C@H](CSSC[C@@H](C(=O)N[C@@H](CCCCN)C(=O)N[C@@H](Cc2ccc(O)cc2)C(=O)N[C@H](C(=O)N[C@@H](Cc2ccccc2)C(N)=O)C(C)C)NC(=O)[C@H](Cc2c[nH]c4ccccc24)NC(=O)[C@H](CCCCN)NC(=O)[C@H](Cc2cnc[nH]2)NC(=O)[C@H]([C@@H](C)O)NC(=O)[C@H](CCCNC(=N)N)NC(=O)[C@H](CO)NC3=O)NC(=O)[C@H](CCCCN)NC(=O)[C@H](CC(=O)O)NC(=O)[C@H](CC(N)=O)NC(=O)[C@H](CC(=O)O)NC(=O)[C@@H]2CCCN2C1=O (H-DCLGFMRKCIPDNDKCCKPNLVCSRTHKWCKYVF-NH2; disulfide 2-17, 9-23, 16-30) | > 5000 nM | 1.6 nM | 360 nM | 15900 nM
5 | CSCC[C@@H]1NC(=O)[C@H](Cc2ccccc2)NC(=O)CNC(=O)[C@H](CC(C)C)NC(=O)[C@@H](NC(=O)[C@@H](N)CC(=O)O)CSSC[C@@H]2NC(=O)[C@@H]3CSSC[C@@H](C(=O)N[C@@H](CCCCN)C(=O)N[C@@H](Cc4ccc(O)cc4)C(=O)N[C@H](C(=O)N[C@@H](Cc4ccccc4)C(N)=O)C(C)C)NC(=O)[C@H](Cc4c[nH]c5ccccc45)NC(=O)[C@H](CCCCN)NC(=O)[C@H](Cc4cnc[nH]4)NC(=O)[C@H]([C@@H](C)O)NC(=O)[C@H](CCCNC(=N)N)NC(=O)[C@H](CO)NC(=O)[C@H](CSSC[C@H](NC(=O)[C@H](CCCCN)NC(=O)[C@H](CCCNC(=N)N)NC1=O)C(=O)N[C@@H](CCC(=O)O)C(=O)N1CCC[C@H]1C(=O)N[C@@H](CC(=O)O)C(=O)N[C@@H](CC(N)=O)C(=O)N[C@@H](CC(=O)O)C(=O)N[C@@H](CCCCN)C(=O)N3)NC(=O)[C@H](C(C)C)NC(=O)[C@H](CC(C)C)NC(=O)[C@H](CC(N)=O)NC(=O)[C@@H]1CCCN1C(=O)[C@H](CCCNC(=N)N)NC2=O (H-DCLGFMRKCEPDNDKCCRPNLVCSRTHKWCKYVF-NH2; disulfide 2-17, 9-23, 16-30) | > 5000 nM | 2.1 nM | – | > 10000 nM
6 | CC[C@H](C)[C@@H]1NC(=O)[C@@H]2CSSC[C@@H]3NC(=O)[C@H](C(C)C)NC(=O)[C@H](CC(C)C)NC(=O)[C@H](CC(N)=O)NC(=O)[C@@H]4CCCN4C(=O)[C@H](CCCNC(=N)N)NC(=O)[C@H](CSSC[C@H](NC(=O)[C@@H](N)CC(=O)O)C(=O)N[C@@H](CC(C)C)C(=O)NCC(=O)N[C@@H](Cc4ccccc4)C(=O)N[C@@H](CCSC)C(=O)N[C@@H](CCCNC(=N)N)C(=O)N[C@@H](CCCCN)C(=O)N2)NC(=O)[C@H](CSSC[C@@H](C(=O)N[C@@H](CCCCN)C(=O)N[C@@H](Cc2ccc(O)cc2)C(=O)N[C@H](C(=O)N[C@@H](Cc2ccccc2)C(N)=O)C(C)C)NC(=O)[C@H](Cc2c[nH]c4ccccc24)NC(=O)[C@H](CCCCN)NC(=O)[C@H](Cc2cnc[nH]2)NC(=O)[C@H]([C@@H](C)O)NC(=O)[C@H](CCCNC(=N)N)NC(=O)[C@H](CO)NC3=O)NC(=O)[C@H](CCCCN)NC(=O)[C@H](CC(=O)O)NC(=O)[C@H](CC(N)=O)NC(=O)[C@H](CC(=O)O)NC(=O)[C@H](CCC(=O)O)NC1=O (H-DCLGFMRKCIEDNDKCCRPNLVCSRTHKWCKYVF-NH2; disulfide 2-17, 9-23, 16-30) | > 5000 nM | 2.5 nM | – | > 10000 nM
7 | CC[C@H](C)[C@@H]1NC(=O)[C@@H]2CSSC[C@@H]3NC(=O)[C@H](C(C)C)NC(=O)[C@H](CC(C)C)NC(=O)[C@H](CC(N)=O)NC(=O)[C@@H]4CCCN4C(=O)[C@H](Cc4cc5ccccc5[nH]4)NC(=O)[C@H](CSSC[C@H](NC(=O)[C@@H](N)CC(=O)O)C(=O)N[C@@H](CC(C)C)C(=O)NCC(=O)N[C@@H](Cc4ccccc4)C(=O)N[C@@H](CCSC)C(=O)N[C@@H](CCCNC(=N)N)C(=O)N[C@@H](CCCCN)C(=O)N2)NC(=O)[C@H](CSSC[C@@H](C(=O)N[C@@H](CCCCN)C(=O)N[C@@H](Cc2ccc(O)cc2)C(=O)N[C@H](C(=O)N[C@@H](Cc2ccccc2)C(N)=O)C(C)C)NC(=O)[C@H](Cc2c[nH]c4ccccc24)NC(=O)[C@H](CCCCN)NC(=O)[C@H](Cc2cnc[nH]2)NC(=O)[C@H]([C@@H](C)O)NC(=O)[C@H](CCCNC(=N)N)NC(=O)[C@H](CO)NC3=O)NC(=O)[C@H](CCCCN)NC(=O)[C@H](CC(=O)O)NC(=O)[C@H](CC(N)=O)NC(=O)[C@H](CC(=O)O)NC(=O)[C@@H]2CCCN2C1=O (H-DCLGFMRKCIPDNDKCC[Ala(indol-2-yl)]PNLVCSRTHKWCKYVF-NH2; disulfide 2-17, 9-23, 16-30) | > 5000 nM | 18 nM | 180 nM | > 10000 nM
8 | CC[C@H](C)[C@@H]1NC(=O)[C@@H]2CSSC[C@@H]3NC(=O)[C@H](C(C)C)NC(=O)[C@H](CC(C)C)NC(=O)[C@H](CC(N)=O)NC(=O)[C@@H]4CCCN4C(=O)[C@H](CCCNC(N)=O)NC(=O)[C@H](CSSC[C@H](NC(=O)[C@@H](N)CC(=O)O)C(=O)N[C@@H](CC(C)C)C(=O)NCC(=O)N[C@@H](Cc4ccccc4)C(=O)N[C@@H](CCSC)C(=O)N[C@@H](CCCNC(=N)N)C(=O)N[C@@H](CCCCN)C(=O)N2)NC(=O)[C@H](CSSC[C@@H](C(=O)N[C@@H](CCCCN)C(=O)N[C@@H](Cc2ccc(O)cc2)C(=O)N[C@H](C(=O)N[C@@H](Cc2ccccc2)C(N)=O)C(C)C)NC(=O)[C@H](Cc2c[nH]c4ccccc24)NC(=O)[C@H](CCCCN)NC(=O)[C@H](Cc2cnc[nH]2)NC(=O)[C@H]([C@@H](C)O)NC(=O)[C@H](CCCNC(=N)N)NC(=O)[C@H](CO)NC3=O)NC(=O)[C@H](CCCCN)NC(=O)[C@H](CC(=O)O)NC(=O)[C@H](CC(N)=O)NC(=O)[C@H](CC(=O)O)NC(=O)[C@@H]2CCCN2C1=O | > 5000 nM | 1.9 nM | 180 nM | > 10000 nM
